Measurements taken from ChEMBL document CHEMBL1687778, “Genetic determinants involved in the susceptibility of Pseudomonas aeruginosa to beta-lactam antibiotics” (2010).
Converted amounts (≈) assume the structure as drawn.

Assays:
Assay type in all cases: functional
Pseudomonas aeruginosa [1] = assay: Antimicrobial activity against Pseudomonas aeruginosa PA14 PA0011 harboring mutation in putative 2-OH-lauroyltransferase by Etest method
Outline: (§1)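 Overnight LB cultures (37°C) diluted in sterile 0.85% NaCl to about 1 × 10^7 CFU/ml. 100 µl spread on Mueller-Hinton agar, one Etest strip per plate, 18 h at 37°C. Ceftazidime, imipenem and meropenem tested. Wild-type PA14 plate included in each set. Each mutant verified in triplicate.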

Pseudomonas aeruginosa [2] = assay: Antimicrobial activity against Pseudomonas aeruginosa PA14 PA14_43090 harboring mutation in hypothetical protein by Etest method; outline: as §1
Pseudomonas aeruginosa [3] = assay: Antimicrobial activity against Pseudomonas aeruginosa PA14 PA0479 harboring mutation in putative transcriptional regulator, LysR family by Etest method; outline: as §1
Pseudomonas aeruginosa [4] = assay: Antimicrobial activity against Pseudomonas aeruginosa PA14 PA2615 harboring ftsK mutant gene by Etest method; outline: as §1
Pseudomonas aeruginosa [5] = assay: Antimicrobial activity against Pseudomonas aeruginosa PA14 PA2128 harboring cupA1 mutant gene by Etest method; outline: as §1
Pseudomonas aeruginosa [6] = assay: Antimicrobial activity against Pseudomonas aeruginosa PA14 PA1195 harboring mutation in putative dimethylarginine dimethylaminohydrolase by Etest method; outline: as §1
Pseudomonas aeruginosa [7] = assay: Antimicrobial activity against Pseudomonas aeruginosa PA14 PA4753 harboring mutation in putative RNA-binding protein by Etest method
Outline: (§2)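 Etest MIC. Overnight LB cultures at 37°C were diluted in sterile 0.85% NaCl to about 1 × 10^7 CFU/ml. 100 µl was spread on Mueller-Hinton agar, one strip was placed per plate, and plates were incubated at 37°C for 18 h. Equal cell numbers were seeded per plate, and results were verified in triplicate. PA14 wild type was included in each set as a susceptibility control.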

Pseudomonas aeruginosa [8] = assay: Antimicrobial activity against Pseudomonas aeruginosa PA14 PA4069 harboring mutation in putative dTDP-4-rhamnose reductase-related protein by Etest method; outline: as §2
Pseudomonas aeruginosa [9] = assay: Antimicrobial activity against Pseudomonas aeruginosa PA14 PA5443 harboring uvrD mutant gene by Etest method; outline: as §2
Pseudomonas aeruginosa [10] = assay: Antimicrobial activity against Pseudomonas aeruginosa PA14 PA5038 harboring aroB mutant gene by Etest method; outline: as §2
Pseudomonas aeruginosa [11] = assay: Antimicrobial activity against Pseudomonas aeruginosa PA14 PA14_59780 harboring rcsC mutant gene by Etest method; outline: as §1
Pseudomonas aeruginosa [12] = assay: Antimicrobial activity against Pseudomonas aeruginosa PA14 PA3433 harboring mutation in putative transcriptional regulator, LysR family by Etest method; outline: as §2
Pseudomonas aeruginosa [13] = assay: Antimicrobial activity against Pseudomonas aeruginosa PA14 PA5001 harboring mutation in conserved hypothetical protein by Etest method; outline: as §2
Pseudomonas aeruginosa [14] = assay: Antimicrobial activity against Pseudomonas aeruginosa PA14 PA14_07490/07510 harboring mutation in intergenic region by Etest method; outline: as §1
Pseudomonas aeruginosa [15] = assay: Antimicrobial activity against Pseudomonas aeruginosa PA14 PA3978 harboring mutation in hypothetical protein by Etest method; outline: as §2
Pseudomonas aeruginosa [16] = assay: Antimicrobial activity against Pseudomonas aeruginosa PA14 PA14_23430 harboring mutation in putative heparinase by Etest method; outline: as §1
Pseudomonas aeruginosa [17] = assay: Antimicrobial activity against Pseudomonas aeruginosa PA14 PA3520 harboring mutation in putative periplasmic metal-binding protein by Etest method; outline: as §2
Pseudomonas aeruginosa [18] = assay: Antimicrobial activity against Pseudomonas aeruginosa PA14 PA5366 harboring pstB mutant gene by Etest method; outline: as §2
Pseudomonas aeruginosa [19] = assay: Antimicrobial activity against Pseudomonas aeruginosa PA14 PA0503 harboring mutation in Putative biotin synthesis protein BioC by Etest method; outline: as §1
Pseudomonas aeruginosa [20] = assay: Antimicrobial activity against Pseudomonas aeruginosa PA14 PA3145 harboring wbpL mutant gene by Etest method; outline: as §1
Pseudomonas aeruginosa [21] = assay: Antimicrobial activity against Pseudomonas aeruginosa PA14 PA3667 harboring mutation in putative cysteine sulfinate desulfinase by Etest method; outline: as §2
Pseudomonas aeruginosa [22] = assay: Antimicrobial activity against Pseudomonas aeruginosa PA14 PA5130 harboring mutation in putative rhodanese-like domain protein by Etest method; outline: as §2
Pseudomonas aeruginosa [23] = assay: Antimicrobial activity against Pseudomonas aeruginosa PA14 PA0420 harboring bioA mutant gene by Etest method; outline: as §1
Pseudomonas aeruginosa [24] = assay: Antimicrobial activity against Pseudomonas aeruginosa PA14 PA1483 harboring cycH mutant gene by Etest method; outline: as §1
Pseudomonas aeruginosa [25] = assay: Antimicrobial activity against Pseudomonas aeruginosa PA14 PA3247 harboring mutation in putative aspartyl aminopeptidase by Etest method; outline: as §1
Pseudomonas aeruginosa [26] = assay: Antimicrobial activity against Pseudomonas aeruginosa PA14 PA4550 harboring fimU mutant gene by Etest method; outline: as §2
Pseudomonas aeruginosa [27] = assay: Antimicrobial activity against Pseudomonas aeruginosa PA14 PA3141 harboring wbpM mutant gene by Etest method; outline: as §1
Pseudomonas aeruginosa [28] = assay: Antimicrobial activity against Pseudomonas aeruginosa PA14 PA4748 harboring tpiA mutant gene by Etest method; outline: as §2
Pseudomonas aeruginosa [29] = assay: Antimicrobial activity against Pseudomonas aeruginosa PA14 PA2621 harboring clpS mutant gene by Etest method; outline: as §1
Pseudomonas aeruginosa [30] = assay: Antimicrobial activity against Pseudomonas aeruginosa PA14 PA2487 harboring mutation in hypothetical protein by Etest method; outline: as §1
Pseudomonas aeruginosa [31] = assay: Antimicrobial activity against Pseudomonas aeruginosa PA14 PA5174 harboring mutation in putative beta-ketoacyl synthase by Etest method; outline: as §2
Pseudomonas aeruginosa [32] = assay: Antimicrobial activity against Pseudomonas aeruginosa PA14 PA4527 harboring pilC mutant gene by Etest method; outline: as §2
Pseudomonas aeruginosa [33] = assay: Antimicrobial activity against Pseudomonas aeruginosa PA14 PA14_06490 harboring mutation in hypothetical protein by Etest method; outline: as §1
Pseudomonas aeruginosa [34] = assay: Antimicrobial activity against Pseudomonas aeruginosa PA14 PA3620 harboring mutS mutant gene by Etest method; outline: as §2
Pseudomonas aeruginosa [35] = assay: Antimicrobial activity against Pseudomonas aeruginosa PA14 PA4946 harboring mutL mutant gene by Etest method; outline: as §2
Pseudomonas aeruginosa [36] = assay: Antimicrobial activity against Pseudomonas aeruginosa PA14 PA3704 harboring wspE mutant gene by Etest method; outline: as §2
Pseudomonas aeruginosa [37] = assay: Antimicrobial activity against Pseudomonas aeruginosa PA14 PA5192 harboring pckA mutant gene by Etest method; outline: as §2
Pseudomonas aeruginosa [38] = assay: Antimicrobial activity against Pseudomonas aeruginosa PA14 PA5003 harboring mutation in conserved hypothetical protein by Etest method; outline: as §2
Pseudomonas aeruginosa [39] = assay: Antimicrobial activity against Pseudomonas aeruginosa PA14 PA14_23420 harboring mutation in putative zinc-binding dehydrogenase by Etest method; outline: as §1
Pseudomonas aeruginosa [40] = assay: Antimicrobial activity against Pseudomonas aeruginosa PA14 PA1348 harboring mutation in conserved hypothetical protein by Etest method; outline: as §1
Pseudomonas aeruginosa [41] = assay: Antimicrobial activity against Pseudomonas aeruginosa PA14 PA4393 harboring mutation in putative permease by Etest method; outline: as §2
Pseudomonas aeruginosa [42] = assay: Antimicrobial activity against Pseudomonas aeruginosa PA14 PA0958 harboring oprD mutant gene by Etest method; outline: as §1
Pseudomonas aeruginosa [43] = assay: Antimicrobial activity against Pseudomonas aeruginosa PA14 PA4007 harboring proA mutant gene by Etest method; outline: as §2
Pseudomonas aeruginosa [44] = assay: Antimicrobial activity against Pseudomonas aeruginosa PA14 PA0402 harboring pyrB mutant gene by Etest method; outline: as §1
Pseudomonas aeruginosa [45] = assay: Antimicrobial activity against Pseudomonas aeruginosa PA14 PA3818 harboring suhB mutant gene by Etest method; outline: as §2
Pseudomonas aeruginosa [46] = assay: Antimicrobial activity against Pseudomonas aeruginosa PA14 PA4088 harboring mutation in putative aminotransferase by Etest method; outline: as §2
Pseudomonas aeruginosa [47] = assay: Antimicrobial activity against Pseudomonas aeruginosa PA14 PA1553 harboring mutation in putative cytochrome c oxidase, cbb3 type, subunit II by Etest method; outline: as §1

Structure (SMILES): C[C@@H](O)[C@H]1C(=O)N2C(C(=O)O)=C(SCCNC=N)C[C@H]12 [IMIPENEM ANHYDROUS]
- MIC (Pseudomonas aeruginosa [1]): 0.38 µg/mL (≈ 1.27 µM)
- MIC (Pseudomonas aeruginosa [2]): 0.38 µg/mL (≈ 1.27 µM)
- MIC (Pseudomonas aeruginosa [3]): 1 µg/mL (≈ 3.34 µM)
- MIC (Pseudomonas aeruginosa [4]): 0.19 µg/mL (≈ 0.635 µM)
- MIC (Pseudomonas aeruginosa [5]): 0.38 µg/mL (≈ 1.27 µM)
- MIC (Pseudomonas aeruginosa [6]): 0.38 µg/mL (≈ 1.27 µM)
- MIC (Pseudomonas aeruginosa [7]): 0.5 µg/mL (≈ 1.67 µM)
- MIC (Pseudomonas aeruginosa [8]): 0.25 µg/mL (≈ 0.835 µM)
- MIC (Pseudomonas aeruginosa [9]): 0.5 µg/mL (≈ 1.67 µM)
- MIC (Pseudomonas aeruginosa [10]): 0.38 µg/mL (≈ 1.27 µM)
- MIC (Pseudomonas aeruginosa [11]): 0.5 µg/mL (≈ 1.67 µM)
- MIC (Pseudomonas aeruginosa [12]): 0.19 µg/mL (≈ 0.635 µM)
- MIC (Pseudomonas aeruginosa [13]): 0.38 µg/mL (≈ 1.27 µM)
- MIC (Pseudomonas aeruginosa [14]): 0.5 µg/mL (≈ 1.67 µM)
- MIC (Pseudomonas aeruginosa [15]): 0.094 µg/mL (≈ 0.314 µM)
- MIC (Pseudomonas aeruginosa [16]): 0.38 µg/mL (≈ 1.27 µM)
- MIC (Pseudomonas aeruginosa [17]): 0.5 µg/mL (≈ 1.67 µM)
- MIC (Pseudomonas aeruginosa [18]): 0.25 µg/mL (≈ 0.835 µM)
- MIC (Pseudomonas aeruginosa [19]): 0.19 µg/mL (≈ 0.635 µM)
- MIC (Pseudomonas aeruginosa [20]): 0.38 µg/mL (≈ 1.27 µM)
- MIC (Pseudomonas aeruginosa [21]): 0.75 µg/mL (≈ 2.51 µM)
- MIC (Pseudomonas aeruginosa [22]): 0.19 µg/mL (≈ 0.635 µM)
- MIC (Pseudomonas aeruginosa [23]): 0.125 µg/mL (≈ 0.418 µM)
- MIC (Pseudomonas aeruginosa [24]): 0.5 µg/mL (≈ 1.67 µM)
- MIC (Pseudomonas aeruginosa [25]): 0.38 µg/mL (≈ 1.27 µM)
- MIC (Pseudomonas aeruginosa [26]): 0.5 µg/mL (≈ 1.67 µM)
- MIC (Pseudomonas aeruginosa [27]): 0.5 µg/mL (≈ 1.67 µM)
- MIC (Pseudomonas aeruginosa [28]): 0.38 µg/mL (≈ 1.27 µM)
- MIC (Pseudomonas aeruginosa [29]): 0.38 µg/mL (≈ 1.27 µM)
- MIC (Pseudomonas aeruginosa [30]): 0.5 µg/mL (≈ 1.67 µM)
- MIC (Pseudomonas aeruginosa [31]): 0.125 µg/mL (≈ 0.418 µM)
- MIC (Pseudomonas aeruginosa [32]): 0.38 µg/mL (≈ 1.27 µM)
- MIC (Pseudomonas aeruginosa [33]): 0.38 µg/mL (≈ 1.27 µM)
- MIC (Pseudomonas aeruginosa [34]): 0.38 µg/mL (≈ 1.27 µM)
- MIC (Pseudomonas aeruginosa [35]): 0.38 µg/mL (≈ 1.27 µM)
- MIC (Pseudomonas aeruginosa [36]): 0.5 µg/mL (≈ 1.67 µM)
- MIC (Pseudomonas aeruginosa [37]): 0.38 µg/mL (≈ 1.27 µM)
- MIC (Pseudomonas aeruginosa [38]): 0.5 µg/mL (≈ 1.67 µM)
- MIC (Pseudomonas aeruginosa [39]): 0.38 µg/mL (≈ 1.27 µM)
- MIC (Pseudomonas aeruginosa [40]): 0.5 µg/mL (≈ 1.67 µM)
- MIC (Pseudomonas aeruginosa [41]): 0.25 µg/mL (≈ 0.835 µM)
- MIC (Pseudomonas aeruginosa [42]): 2 µg/mL (≈ 6.68 µM)
- MIC (Pseudomonas aeruginosa [43]): 0.19 µg/mL (≈ 0.635 µM)
- MIC (Pseudomonas aeruginosa [44]): 0.38 µg/mL (≈ 1.27 µM)
- MIC (Pseudomonas aeruginosa [45]): 0.38 µg/mL (≈ 1.27 µM)
- MIC (Pseudomonas aeruginosa [46]): 0.38 µg/mL (≈ 1.27 µM)
- MIC (Pseudomonas aeruginosa [47]): 1 µg/mL (≈ 3.34 µM)
